“And” between values parts separate entries of the source, which are not always exact repeats. Equal values may be shown once.
What was measured:
Rattus norvegicus [1] = experiment: In vivo Sterol lowering activity at dose as 0.10 % of the diet.; format: functional
Summary of the method: (§1)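 Male CFE or CD-1 Sprague-Dawley rats, 140-150 g; 8 per control group, 4 per test group. Compound mixed into ground chow (w/w) via MeOH-CHCl3 (1:3) solution, solvent evaporated; controls got solvent-treated chow. Fed ad libitum 5 days, food intake monitored, killed fed and bled. Serum sterols and triglycerides by adapted autoanalyzer methods; mean percent of control, Student's t test.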

[2] = biological target: T1, Sterol O-acyltransferase 1 (Rattus norvegicus) (UniProt O70536); experiment: In vitro inhibitory activity against acyl coenzyme A:cholesterol acyltransferase (ACAT); parameters: concentration or dose not given beside the values; settings: concentration not given here
T1 sequence (whole entry): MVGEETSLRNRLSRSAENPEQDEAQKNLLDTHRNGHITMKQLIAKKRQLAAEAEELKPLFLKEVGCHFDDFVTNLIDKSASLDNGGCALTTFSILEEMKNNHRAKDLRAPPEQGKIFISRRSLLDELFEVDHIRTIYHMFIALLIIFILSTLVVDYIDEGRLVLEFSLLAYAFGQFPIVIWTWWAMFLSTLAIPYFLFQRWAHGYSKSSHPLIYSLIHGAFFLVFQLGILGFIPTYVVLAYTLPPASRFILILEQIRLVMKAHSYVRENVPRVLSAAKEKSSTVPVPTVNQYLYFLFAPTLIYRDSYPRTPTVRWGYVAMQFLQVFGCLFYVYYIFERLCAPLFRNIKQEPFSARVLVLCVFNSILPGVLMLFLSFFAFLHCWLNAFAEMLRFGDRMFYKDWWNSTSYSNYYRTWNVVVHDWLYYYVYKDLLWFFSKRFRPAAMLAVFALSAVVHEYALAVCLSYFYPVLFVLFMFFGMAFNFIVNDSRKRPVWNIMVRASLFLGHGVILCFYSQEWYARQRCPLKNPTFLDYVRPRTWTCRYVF
Summary of the method: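 ACAT enzyme from rat adrenal homogenate in 0.2 M KH2PO4 buffer pH 7.4, 1000g 15 min 5 °C supernatant (microsomal fraction). Supernatant + BSA (50 mg/mL) + compound at final 5.2 μg/mL + buffer preincubated 10 min 37 °C; [14C]oleoyl-CoA (0.4 μCi) added, 30 min 37 °C. Lipids extracted, TLC; cholesteryl ester zone counted. Mean % inhibition vs no-compound control; Student's t test.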

Rattus norvegicus [3] = experiment: In vivo triglyceride lowering activity dosed at 0.10 % of the diet; format: functional; summary of the method: as §1
Rattus norvegicus [4] = experiment: In vivo sterol lowering activity dosed at 0.10 % of the diet; format: functional; summary of the method: as §1
Rattus norvegicus [5] = experiment: In vivo triglyceride lowering activity, dosed at 0.01 % of the diet.; format: functional; summary of the method: as §1
Rattus norvegicus [6] = experiment: In vivo triglyceride lowering activity, dosed at 0.03 % of the diet; format: functional; summary of the method: as §1
Rattus norvegicus [7] = experiment: In vivo Sterol lowering activity at dose as 0.03 % of the diet.; format: functional; summary of the method: as §1
Rattus norvegicus [8] = experiment: In vivo Sterol lowering activity at dose as 0.01 % of the diet.; format: functional; summary of the method: as §1

Row | Compound | inhibition [2] | serum triglycerides, percent of control (Rattus norvegicus [3]) [%] | serum sterol, percent of control (Rattus norvegicus [4]) [%] | further results
1 | CCOC(=O)c1ccc(N(CC)CCCc2ccc(Cl)cc2)cc1 | 48% | 67 | – | serum sterol, percent of control (Rattus norvegicus [1]): 86%
2 | CCCCCCCCCCCCCNc1ccc(C(=O)O)cc1 | < 29% | – | – | –
3 | CCN(CCCc1ccc(Cl)cc1)c1ccc(C(=O)O)cc1 | 52% | 68 | – | serum sterol, percent of control (Rattus norvegicus [1]): 83%
4 | CCCCCCCCCCCCCCCCCCCNc1ccc(C(=O)O)cc1 | < 36% | – | – | –
5 | CCCCCCCCCCCc1nc(CNc2ccc(C(=O)OCC)cc2)c[nH]1 | < 59% | 83 | 100 | –
6 | O=C([O-])c1ccc(NCCCc2ccc(Cl)cc2)cc1.[Na+] | – | 52 | 84 | Diet (Rattus norvegicus [5]): 72%; serum triglycerides, percent of control (Rattus norvegicus [6]): 60%; serum sterol level, percent of control (Rattus norvegicus [7]): 92%; serum sterol, percent of control (Rattus norvegicus [8]): 94%
7 | CCCCCCCCCCCCCCCCNc1ccc(C(=O)O)cc1 | < 53% | – | – | –
8 | O=C(O)c1ccc(NCCCc2ccc(Cl)cc2)cc1 [listing 1 of 2 here] | – | 50 | 72 | Diet (Rattus norvegicus [5]): 70%; serum triglycerides, percent of control (Rattus norvegicus [6]): 54%; serum sterol level, percent of control (Rattus norvegicus [7]): 94%; serum sterol, percent of control (Rattus norvegicus [8]): 94%
9 | CCCCCCCCCCCCCCCCCCNc1ccc(C(=O)O)cc1 | < 60% | – | – | –
10 | COc1ccc(/C=C/C(=O)Nc2ccc(C(=O)O)cc2)cc1 | 20% | – | – | –
11 | COc1ccc(CCC(=O)Nc2ccc(C(=O)O)cc2)cc1 | 0% | – | – | –
12 | O=C(O)c1ccc(NCCCc2ccc(Cl)cc2)cc1 [listing 2 of 2 here] | 18% and 19% | – | – | –
13 | CCCCCCCCCCCCCNc1ccc(C(=O)OCC)cc1 | < 22% | <70 | 91 | –
14 | CCCCCCNc1ccc(C(=O)O)cc1 | – | – | – | serum sterol, percent of control (Rattus norvegicus [1]): 94%
15 | C=CCCCCCCCC/C=C/CCCNc1ccc(C(=O)O)cc1 | < 44% | – | – | –
16 | CCOC(=O)c1ccc(NCCCCCCCCCCCCc2cccs2)cc1 | < 40% | <46 | 103 | –

Row | Compound | inhibition [2] | serum triglycerides, percent of control (Rattus norvegicus [3]) [%] | serum sterol, percent of control (Rattus norvegicus [4]) [%] | further results
17 | CCOC(=O)c1ccc(N(C)CCCc2ccc(Cl)cc2)cc1 | 53% | 49 | – | serum sterol, percent of control (Rattus norvegicus [1]): 99%
18 | CCCCCCCCCCCCNc1ccc(C(=O)O)cc1 | < 21% and 17% | – | – | –
19 | CCCCCCCCCCCCCCCCCNc1ccc(C(=O)OCC)cc1 | – | – | 111 | –
20 | CCOC(=O)c1ccc(NCCCCCCCCCC/C=C/c2cccs2)cc1 | < 62% | – | – | –
21 | O=C(O)c1ccc(NCc2ccc(Cl)cc2)cc1 | 15% and 13% | – | – | –
22 | CCCCCCCCCC/C=C/CCCNc1ccc(C(=O)O)cc1 | < 46% | – | – | –
23 | CCOC(=O)c1ccc(NCCCc2c(Cl)cccc2Cl)cc1 | 62% | 64 | – | serum sterol, percent of control (Rattus norvegicus [1]): 92%
24 | CCCCCCCCCCCCCCCCNc1ccc(C(=O)OC)cc1 | 0% | 85 | 97 | –
25 | CCOC(=O)c1ccc(NCCCCCCCCCC/C=C\c2cccs2)cc1 | < 47% | 72 | <82 | –
26 | CN(CCCc1ccc(Cl)cc1)c1ccc(C(=O)O)cc1 | 24% | 74 | – | serum sterol, percent of control (Rattus norvegicus [1]): 107%
27 | C=C(CCCCCCCCCC)CCCCCNc1ccc(C(=O)OCC)cc1 | 9% | <56 | <88 | –
28 | CCCCCCCCc1ccc(CCCNc2ccc(C(=O)OCC)cc2)s1 | < 57% | <46 | <83 | –
29 | CCOC(=O)c1ccc(NCCCc2ccc(Cl)cc2)cc1 | 42% | 52 | 76 | serum sterol level, percent of control (Rattus norvegicus [7]): 89%; serum sterol, percent of control (Rattus norvegicus [8]): 90%
30 | CCOC(=O)c1ccc(NCCCCCCc2cccs2)cc1 | 63% | – | – | –
31 | CCOC(=O)c1ccc(NC(=O)/C=C/c2ccc(OC)cc2)cc1 | 52% | – | – | –
